NR2E3 ag-1 – NR2E3 agonists in two-hybrid cells, primary screen, cell-based, luminescence, CHO-S, Gal4-NCOR/VP16-NR2E3 | Photoreceptor-specific nuclear receptor (Homo sapiens), Q9Y5X4 | luciferase | inhibition of corepressor binding, % at 3.98 µM | hit rate 0.35% among 360,000;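 active = inhibition above the mean of all tested compounds plus 3 SD, cut at about 70% in these data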;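 note: 0% = DMSO with NR2E3 transfected cells and 100% = cells lacking NR2E3 construct; higher means lower luciferase signal from less NR2E3 corepressor binding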
Target sequence (Q9Y5X4 whole entry, looked up, the tested form may be a part): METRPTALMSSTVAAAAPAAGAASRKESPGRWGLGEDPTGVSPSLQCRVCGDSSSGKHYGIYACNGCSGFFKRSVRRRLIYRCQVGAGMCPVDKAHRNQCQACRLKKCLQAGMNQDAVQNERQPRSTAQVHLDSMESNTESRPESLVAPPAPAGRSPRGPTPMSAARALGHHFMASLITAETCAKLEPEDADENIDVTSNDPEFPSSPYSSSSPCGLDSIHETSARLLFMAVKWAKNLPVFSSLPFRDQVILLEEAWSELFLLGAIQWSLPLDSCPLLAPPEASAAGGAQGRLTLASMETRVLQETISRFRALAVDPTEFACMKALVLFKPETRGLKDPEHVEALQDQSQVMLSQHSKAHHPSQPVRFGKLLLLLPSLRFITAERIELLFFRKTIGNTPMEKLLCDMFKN
GalR3 antag – GalR3 antagonists in HEK293 cells, primary screen, cell-based, fluorescence readout. AID 651719, 2012. inhibition, % at 3 µM. HEK293 GalR3-CNG cAMP membrane potential fluorescence; galR3 body fused to GalR1 C-terminus. hit rate 0.44% among 360,000;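 active = inhibition above the screen-wide average plus 3 SD, cut at about 13% in these data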;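 note: forskolin and galanin both at EC90 stimulate the cells; cAMP rise reported by CNG channel membrane potential dye signal; 0% = forskolin plus galanin with DMSO and 100% = forskolin alone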
Target sequence (O60755 1-299 limits assumed): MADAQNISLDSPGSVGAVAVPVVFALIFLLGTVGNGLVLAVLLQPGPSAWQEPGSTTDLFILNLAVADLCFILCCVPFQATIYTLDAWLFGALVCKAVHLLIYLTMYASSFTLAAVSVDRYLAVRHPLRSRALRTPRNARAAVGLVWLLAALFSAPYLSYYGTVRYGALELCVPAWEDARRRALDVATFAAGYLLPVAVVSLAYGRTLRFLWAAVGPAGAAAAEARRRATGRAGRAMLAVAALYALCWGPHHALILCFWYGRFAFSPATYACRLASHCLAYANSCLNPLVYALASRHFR
NadD inh – inhibitors of S. aureus NadD, primary screen, biochemical, colorimetric, uHTS. Nicotinate-nucleotide adenylyltransferase NadD (Staphylococcus aureus N315). inhibition, % at 20 µM. AID 602399, 2012. hit rate 0.78% among 360,000. purified NadD enzyme, colorimetric absorbance read-out; in the data active = inhibition above about 26%
MsrA inhibitor – bovine MsrA enzyme inhibitors, primary screen, biochemical, absorbance, HTS; Methionine sulfoxide reductase A (Bos taurus); purified bovine MsrA, absorbance read-out; inhibition, % at 15.5 µM; hit rate 0.75% among 360,000; AID 651718, 2012; in the data active = inhibition above about 4.5%;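 note: 0% = vehicle wells with enzyme and 100% = reference inhibitor wells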
NR2E3 ag-2 – inhibitors of NR2E3-RetCOR corepressor binding, primary screen, NR2E3 agonist project, biochemical, TR-FRET, GST-NR2E3, biotin-RetCOR. Photoreceptor-specific nuclear receptor (Homo sapiens), Q9Y5X4. 1536-well. inhibition of corepressor binding, % at 4.78 µM. hit rate 0.12% among 320,000;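 active = percent inhibition above the cutoff of mean plus 3 SD of all tested compounds, set per screening campaign, cut at about 20% in these data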;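 note: 0% = DMSO wells and 100% = biotin wells as full block of FRET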
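Material: NR2E3–RetCOR corepressor complex / Amount: 1.35 nM GST-NR2E3 / Medium: Tris pH 7.5 / Compound: single nominal compound dose of 4.8 µM / Incubation: 5 h at 4 °C / Technique: TR-FRET, Eu(K)-anti-GST donor, streptavidin-D2 acceptor, ex 340, em 617/671 nm / Read-out basis: percent loss of FRET ratio relative to control wells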
bovine MsrA act – bovine MsrA enzyme activators, primary screen, biochemical, absorbance, HTS | AID 602163, 2012 | hit rate 0.3% among 360,000 | activation, % at 10.6 µM | purified bovine MsrA, absorbance read-out; in the data active = activation above about 7.5%;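 note: 0% = vehicle and 100% = reference activator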
An asterisk follows results filed as active; · = no result shown. A selection: hits, their analogues and other compounds. The true share with any hit is near 2.5%.

SMILES | NR2E3 ag-1 | GalR3 antag | NadD inh | MsrA inhibitor | NR2E3 ag-2 | bovine MsrA act
O=C(N/N=C/c1cc(Br)cc(Br)c1O)c1cccc(S(=O)(=O)N2CCOCC2)c1 | -10.2 | -7.4 | 34.8* | 0.7 | -0.4 | -5.9
CC1(C)CC(n2c(=S)[nH]c3ccccc3c2=O)CCO1 (stereo unspecified) | -2.6 | -5.4 | 6.0 | 0.1 | 0.1 | 0.1
CO/N=C(/C(=O)N[C@@H]1C(=O)N2C(C(=O)O)=CCS[C@H]12)c1cnc(N)s1 | -41.7 | · | 39.2* | · | 5.8 | -7.2
Oc1ccc(N=Nc2ccc3c(c2)OCCO3)c2ncccc12 | 37.4 | -5.2 | 27.2* | 0.2 | 4.2 | -8.0
CCc1cc2c(=O)c(Oc3ccccc3F)c(C)oc2c(CN(C)C)c1O | -11.3 | -3.1 | 7.9 | 6.7* | 2.0 | -2.4
O=C(O)c1cccc(Nc2cc(Cl)c3nonc3c2[N+](=O)[O-])c1 | 3.0 | -0.8 | -1.6 | 4.6* | -2.8 | -7.3
Cc1cc(C)c(S(=O)(=O)N/N=C/c2ccc([N+](=O)[O-])o2)c(C)c1 | -28.6 | 1.0 | 3.4 | 1.9 | · | -0.8
Cc1ccc(-n2cccc2/C=C2\C(=N)N3N=C(c4ccco4)SC3=NC2=O)cc1 | -18.1 | -4.1 | 47.0* | 0.1 | 2.8 | 4.1
O=C(Nc1nc2n(n1)C(c1ccccc1)CC(c1ccc(Cl)cc1)N2)c1ccco1 (stereo unspecified) | -26.4 | -2.2 | 19.7 | -0.6 | -2.7 | -4.4
CCCCCCSc1ccc([C@H]2N[C@@](C)(C(=O)OC)[C@H]3C(=O)N(C)C(=O)[C@@H]23)cc1 | 27.2 | -2.4 | -7.0 | 0.0 | 1.5 | 8.4*
CCOc1cccc(C2C(C(=O)c3ccc(C)o3)=C(O)C(=O)N2c2nnc(C)s2)c1 (stereo unspecified) | -10.7 | -3.4 | 8.5 | -0.1 | · | 0.4
CCOc1ccc(CN(C)C(=O)CNC(=O)c2ccc(Br)o2)cc1OC | -1.6 | -7.3 | -2.0 | -1.8 | 2.5 | -2.9
O=C(Nc1nc2c(cc3c4c(cccc42)CC3)s1)c1ccccc1Cl | -37.1 | -6.7 | 7.4 | 4.6* | 3.9 | -11.6
COC(=O)CN(c1nc(C)cc(OC)n1)S(=O)(=O)c1ccccc1 | 12.1 | -4.3 | -2.2 | -1.4 | · | -7.0
Oc1c(/C=C/C=C/C=Nc2ccccc2)sc(=S)n1Cc1ccccc1 | -69.0 | -2.4 | 32.0* | -0.2 | -2.7 | -4.7
NC(=O)NOCc1ccc(Cl)cc1Cl | -12.3 | 8.4 | 11.4 | 0.2 | 1.8 | -2.7
CCCC1=NN2C(=N)/C(=C\c3cc(C)n(-c4cc(C)cc(C)c4)c3C)C(=O)N=C2S1 | 15.7 | -9.2 | 37.4* | 0.4 | -2.3 | -0.6
COc1cccc(-c2ccc(C#N)c(OC(=O)c3ccc(Cl)cc3)n2)c1 | -18.8 | -2.8 | 3.8 | 2.7 | 1.3 | -3.6
Cc1ccc(OCCSCc2nc3ccccc3[nH]2)cc1 | 22.4 | 18.0* | -2.9 | 0.5 | -1.8 | 0.3
Cc1cc2c(cc1S(=O)(=O)N1CCCC1)n(C)c(=O)c(=O)n2C | -20.1 | -1.5 | -1.1 | 2.3 | -1.0 | -0.4
Cc1ccc(CC(=O)N2CCN(S(=O)(=O)c3ccccc3)CC2)cc1C | 5.0 | -4.1 | 7.8 | 4.6* | -1.9 | -9.5
O=C(Nc1ccccc1N1CCOCC1)c1ccc(F)c(S(=O)(=O)N2CCOCC2)c1 | -19.6 | -5.1 | -7.7 | -0.6 | 1.7 | -4.1
CCOc1ccc(-c2ccc(/C=C3/C(=N)N4C(C)=CSC4=NC3=O)o2)c([N+](=O)[O-])c1 | -24.1 | 10.5 | 32.3* | 0.5 | 1.4 | -3.3
Cc1cc(C)nc(SCc2n[nH]c(=S)n2C)n1 | 0.7 | -0.7 | 3.7 | -0.4 | 1.9 | -1.3
Cc1ccc(NC(=O)C(C)S)cc1 (stereo unspecified) | -8.9 | -4.7 | -7.2 | 1.1 | 0.3 | -6.0
SMILES | NR2E3 ag-1 | GalR3 antag | NadD inh | MsrA inhibitor | NR2E3 ag-2 | bovine MsrA act
Cc1cc(N)ccc1N1CCCC1 | -15.2 | · | 70.0* | · | 11.5 | 1.7
Cc1cc(C)cc(-n2c(C)cc(/C=C3\C(=N)N4N=C(CC(C)C)SC4=NC3=O)c2C)c1 | -13.4 | 0.5 | 34.6* | 0.5 | 0.2 | -1.6
CC(C)NS(=O)(=O)c1cccc2nsnc12 | 16.9 | 13.7* | 2.9 | 1.0 | -0.8 | -14.3
Cc1cc(Br)cn2c(Cc3ccccc3)c(-c3ccc(Cl)cc3)nc12 | 5.1 | -6.3 | 9.5 | -0.7 | · | -3.2
CCN(CC)c1ccc(/C=N/NC(=O)OC)c(O)c1 | -7.8 | -0.2 | 0.9 | 7.2* | -5.9 | -3.1
O=C1N=c2ccccc2=C1c1sc(Nc2cccc(O)c2)nc1O | -47.6 | -12.1 | 16.2 | 0.7 | 2.2 | -1.7
COc1cccc(CN2CCN(c3ccc(F)cc3)C2=O)c1 | -45.5 | -7.9 | -11.2 | 0.8 | -0.8 | -0.9
Cc1ccc(-n2nnnc2Sc2ccc(S(=O)(=O)NCCN(C)C)cc2[N+](=O)[O-])cc1 | 5.5 | -3.4 | -4.6 | 0.4 | -1.6 | -2.8
C/C(=N\N=C(/N)SC1CC(=O)N(c2ccc(Cl)cc2)C1=O)c1cccs1 (stereo unspecified) | -23.2 | -8.8 | 8.7 | 2.7 | 1.4 | -6.3
O=C(N=Nc1c(O)[nH]c2ccc([N+](=O)[O-])cc12)c1ccccc1Cl | -26.0 | -4.3 | -3.0 | 1.2 | 0.9 | -2.8
O=C(O)c1cc(O)c2c(c1)[C@@H]([C@H]1c3cc(C(=O)O)cc(O)c3C(=O)c3c(O[C@@H]4O[C@H](CO)[C@@H](O)[C@H](O)[C@H]4O)cccc31)c1cccc(OC3O[C@H](CO)[C@@H](O)[C@H](O)[C@H]3O)c1C2=O (stereo partly specified) | -8.4 | 1.1 | 29.5 | 0.3 | 8.3 | -3.6
COc1cccc(CN(C(=O)CN2C(=O)c3ccccc3S2(=O)=O)C(C(=O)NCC2CCCO2)c2ccco2)c1 (stereo unspecified) | -20.1 | -8.6 | -3.9 | -0.1 | 4.3 | 3.8
Cc1cc(C)cc(OCC(=O)N/N=C\c2cn(C)nc2C)c1 | -37.1 | -2.0 | 0.4 | -0.5 | -0.5 | -1.8
Cc1cccc(C)c1NC(=O)c1cc(S(=O)(=O)N2CCOCC2)ccc1F | -56.9 | -5.7 | 4.5 | 1.0 | 1.0 | -3.3
CC(C)N(CCCNC(=O)C1CCC(CNS(=O)(=O)c2ccccc2)CC1)Cc1ccccc1 (stereo unspecified) | 6.4 | -4.8 | -14.3 | -0.3 | -0.9 | 0.1
C/C(=N\NC(=O)c1cc2ccccc2cc1O)c1cc2ccccc2o1 | -0.1 | 0.3 | 49.3* | 0.9 | -0.8 | -9.1
Nc1[nH]n2c(=O)c3c(nc2c1N=Nc1ccc(Cl)cc1)CCCC3 | -5.7 | 3.0 | 31.8* | -0.5 | -2.9 | -2.5
CCOC(=O)c1sc(=S)[nH]c1C | -7.3 | -5.1 | 1.9 | 3.6 | · | 8.4*
C/C(=N\NC(=O)c1nnn(-c2nonc2N)c1CN(C)c1ccccc1)c1ccccc1O | 1.1 | 3.2 | 36.1* | 1.7 | -8.0 | -2.4
Cc1nc(NCCc2cnc[nH]2)c2oc3ccccc3c2n1 | -17.8 | -0.4 | -5.2 | -1.1 | 0.8 | -2.2
C(=C\c1ccccc1)/CN1CCN(c2ncnc3c2oc2ccccc23)CC1 | 97.8* | -5.4 | -2.5 | 0.3 | 1.4 | -9.9
O=C(N/N=C/c1cc([N+](=O)[O-])cc([N+](=O)[O-])c1O)/C(=C\c1cccs1)NC(=O)c1ccccc1 | -18.0 | -2.9 | 38.9* | 3.4 | -3.9 | -10.1
O=C(N=Nc1c(O)[nH]c2ccc(Cl)cc12)c1cc(-c2cccs2)nc2ccccc12 | -30.7 | 6.5 | 33.5* | 1.6 | 4.9 | -1.6
O=C(O)c1cccc(CN2C(=O)c3ccccc3C2=O)c1 | 5.9 | 2.8 | -1.5 | 1.0 | -0.1 | -10.2
Cc1ccc(C(=O)N2CCC[C@@H]2C(=O)N2CCC[C@@H]2C(=O)NCc2ccccc2)cc1C | · | 0.9 | · | -0.8 | · | ·

Source: PubChem BioAssay
